# Assay results reported in ChEMBL document CHEMBL5532704, “Exploiting thiol-functionalized benzosiloxaboroles for achieving diverse substitution patterns - synthesis, characterization and biological evaluation of promising antibacterial agents” (RSC Med Chem, 2024).
# Assays:
# Pseudomonas aeruginosa = assay: Antibacterial activity against Pseudomonas aeruginosa ATCC […] assessed as inhibition of cell growth by broth-microdilution method; format: functional
# In short: (§1)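 Strains were held at −80 °C and subcultured twice on tryptic soy agar for 24–48 h at 30 °C. MIC was read by CLSI broth microdilution in Mueller–Hinton II broth, with and without the efflux-pump inhibitor PAβN (20 µg mL⁻¹). Both sets contained 1 mM MgSO₄. A ≥4-fold MIC drop with PAβN was taken as significant.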
# Escherichia coli = assay: Antibacterial activity against Escherichia coli ATCC 25922 assessed as inhibition of cell growth by broth-microdilution method; format: functional; in short: as §1
# [1] = system: Stenotrophomonas maltophilia; assay: Antibacterial activity against Stenotrophomonas maltophilia ATCC 12714 assessed as inhibition of cell growth by broth-microdilution method; format: functional; in short: as §1
# Proteus mirabilis = assay: Antibacterial activity against Proteus mirabilis ATCC 12453 assessed as inhibition of cell growth by broth-microdilution method; format: functional; in short: as §1
# Serratia marcescens = assay: Antibacterial activity against Serratia marcescens ATCC 13880 assessed as inhibition of cell growth by broth-microdilution method; format: functional; in short: as §1
# Enterobacter cloacae = assay: Antibacterial activity against Enterobacter cloacae DSM 6234 assessed as inhibition of cell growth by broth-microdilution method; format: functional; in short: as §1
# Acinetobacter baumannii = assay: Antibacterial activity against Acinetobacter baumannii ATCC 19606 assessed as inhibition of cell growth by broth-microdilution method; format: functional; in short: as §1
# Bacillus subtilis = assay: Antibacterial activity against Bacillus subtilis ATCC 6633 assessed as diameter of inhibition zone by CLSI based disc-diffusion method; format: functional
# In short: (§2)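 Strains were stored at −80 °C, then subcultured twice on tryptic soy agar for 24–48 h at 30 °C before the disc-diffusion test. The result was recorded as the inhibition-zone diameter.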
# Klebsiella pneumoniae = assay: Antibacterial activity against Klebsiella pneumoniae ATCC 13883 assessed as inhibition of cell growth by broth-microdilution method; format: functional; in short: as §1
# Staphylococcus aureus [2] = assay: Antibacterial activity against methicillin-resistant Staphylococcus aureus ATCC 43300 assessed as diameter of inhibition zone by CLSI based disc-diffusion method; format: functional
# In short: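 Disc-diffusion on standard strain subcultured twice on tryptic soy agar (24–48 h, 30 °C) after storage at −80 °C; inhibition zone diameter read; linezolid disc (0.03 mg) as reference.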
# Burkholderia cepacia = assay: Antibacterial activity against Burkholderia cepacia ATCC 25416 assessed as inhibition of cell growth by broth-microdilution method; format: functional
# [3] = system: Stenotrophomonas maltophilia; assay: Antibacterial activity against Stenotrophomonas maltophilia ATCC 13637 assessed as inhibition of cell growth by broth-microdilution method; format: functional; in short: as §1
# [4] = Selectivity ratio of IC50 for cytotoxicity against human MRC5 cells assessed as inhibition of cell growth to MIC for antibacterial activity against methicillin-resistant Staphylococcus aureus NMI 664 K assessed as inhibition of microbial growth by broth-microdilution method; format: toxicity, cell-based
# Candida parapsilosis = assay: Antifungal activity against Candida parapsilosis ATCC 22019 assessed as fungal growth inhibition by broth-microdilution method; format: functional; conditions: Lodderomyces parapsilosis
# In short: (§3)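 Yeasts were stored at −80 °C and subcultured twice on Sabouraud dextrose agar (24–48 h, 30 °C) to confirm viability. Growth inhibition was then measured as MIC by broth microdilution.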
# Candida tropicalis [5] = assay: Antifungal activity against Candida tropicalis ATCC 750 assessed as fungal growth inhibition by broth-microdilution method; format: functional; in short: as §3
# [6] = Selectivity ratio of IC50 for cytotoxicity against human MRC5 cells assessed as inhibition of cell growth to MIC for antibacterial activity against methicillin-resistant Staphylococcus aureus NMI 1712 K assessed as inhibition of microbial growth by broth-microdilution method; format: toxicity, cell-based
# Candida albicans = assay: Antifungal activity against Candida albicans ATCC 90028 assessed as fungal growth inhibition by broth-microdilution method; format: functional; in short: as §3
# Candida tropicalis [7] = assay: Antifungal activity against Candida tropicalis IBA 171 assessed as fungal growth inhibition by broth-microdilution method; format: functional; in short: as §3
# [8] = Selectivity ratio of IC50 for cytotoxicity against human MRC5 cells assessed as inhibition of cell growth to MIC for antibacterial activity against methicillin-resistant Staphylococcus aureus NMI 1576 K assessed as inhibition of microbial growth by broth-microdilution method; format: toxicity, cell-based
# Saccharomyces cerevisiae = assay: Antifungal activity against Saccharomyces cerevisiae ATCC 9763 assessed as fungal growth inhibition by broth-microdilution method; format: functional; in short: as §3
# [9] = Selectivity ratio of IC50 for cytotoxicity against human MRC5 cells assessed as inhibition of cell growth to MIC for antibacterial activity against methicillin-resistant Staphylococcus aureus NMI 1991 K assessed as inhibition of microbial growth by broth-microdilution method; format: toxicity, cell-based
# [10] = system: Staphylococcus epidermidis; assay: Antibacterial activity against Staphylococcus epidermidis ATCC 12228 assessed as diameter of inhibition zone by CLSI based disc-diffusion method; format: functional; in short: as §2
# Pichia kudriavzevii = assay: Antifungal activity against Candida krusei ATCC 6258 assessed as fungal growth inhibition by broth-microdilution method; format: functional; in short: as §3
# [11] = Selectivity ratio of IC50 for cytotoxicity against human MRC5 cells assessed as inhibition of cell growth to MIC for antibacterial activity against methicillin-resistant Staphylococcus aureus ATCC 43300 assessed as inhibition of microbial growth; format: toxicity, cell-based
# Enterococcus faecium [12] = assay: Antibacterial activity against Enterococcus faecium ATCC 6057 assessed as diameter of inhibition zone by CLSI based disc-diffusion method; format: functional; in short: as §2
# [13] = system: Meyerozyma guilliermondii; assay: Antifungal activity against Candida guilliermondii IBA 155 assessed as fungal growth inhibition by broth-microdilution method; format: functional; in short: as §3
# [14] = Selectivity ratio of IC50 for cytotoxicity against human MRC5 cells assessed as inhibition of cell growth to MIC for antibacterial activity against methicillin-resistant Staphylococcus aureus NMI 2541 K assessed as inhibition of microbial growth by broth-microdilution method; format: toxicity, cell-based
# Enterococcus faecalis = assay: Antibacterial activity against Enterococcus faecalis ATCC 29212 assessed as diameter of inhibition zone by CLSI based disc-diffusion method; format: functional; in short: as §2
# Enterococcus faecium [15] = assay: Antibacterial activity against Enterococcus faecium ATCC 6057 assessed as inhibition of microbial growth by broth-microdilution method; format: functional
# In short: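 Stocks were kept at −80 °C and subcultured twice on tryptic soy agar (24–48 h, 30 °C). MIC came from CLSI broth microdilution in Mueller–Hinton II broth, using agents dissolved in DMSO. The top tested concentration was lowered to 200, 100 or 50 µg mL⁻¹ for agents that precipitated in the medium above those levels.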
# Staphylococcus aureus [16] = assay: Bactericidal activity against methicillin-resistant Staphylococcus aureus NMI 1712 K assessed as inhibition of microbial growth by CLSI based microdilution method; format: functional
SMILES,diameter of the inhibition zone (DIZ) (Bacillus subtilis),diameter of the inhibition zone (DIZ) (Staphylococcus aureus [2]),selectivity ratio [4],MIC (Candida parapsilosis),MIC (Candida tropicalis [5]),selectivity ratio [6],MIC (Candida albicans),MIC (Candida tropicalis [7]),selectivity ratio [8],selectivity ratio [9],diameter of the inhibition zone (DIZ) [10],MIC (Pichia kudriavzevii),selectivity ratio [11],diameter of the inhibition zone (DIZ) (Enterococcus faecium [12]),MIC [13],selectivity ratio [14],diameter of the inhibition zone (DIZ) (Enterococcus faecalis),further results
C[Si]1(C)OB(O)c2ccc(SC3CC(=O)NC3=O)c(F)c21 (centres undefined),24 mm,22 mm,,,,,,,,,,,,,,,,MIC (Pseudomonas aeruginosa): > 25 µg/mL; MIC (Escherichia coli): > 25 µg/mL; MIC [1]: > 25 µg/mL; MIC (Proteus mirabilis): > 25 µg/mL; MIC (Serratia marcescens): > 25 µg/mL; MIC (Enterobacter cloacae): > 25 µg/mL; MIC (Acinetobacter baumannii): > 25 µg/mL; MIC (Klebsiella pneumoniae): > 25 µg/mL; MIC (Burkholderia cepacia): > 25 µg/mL; MIC [3]: > 25 µg/mL
C[Si]1(C)OB(O)c2ccc(SC(=O)c3ccc(C(F)(F)F)cc3)c(F)c21,15 mm,,8.9,> 12.5 µg/mL,> 12.5 µg/mL,8.9,> 12.5 µg/mL,> 12.5 µg/mL,4.5,4.5,16 mm,> 12.5 µg/mL,8.9,12 mm,> 12.5 µg/mL,8.9,,MIC (Saccharomyces cerevisiae): 6.25 µg/mL
C[Si]1(C)OB(O)c2cc(F)c(SC3CC(=O)NC3=O)c(F)c21 (centres undefined),27 mm,23 mm,13.4,,,13.4,,,26.8,13.4,,,13.4,,,13.4,,MIC (Pseudomonas aeruginosa): > 25 µg/mL; MIC (Escherichia coli): > 25 µg/mL; MIC [1]: > 25 µg/mL; MIC (Proteus mirabilis): > 25 µg/mL; MIC (Serratia marcescens): > 25 µg/mL; MIC (Enterobacter cloacae): > 25 µg/mL; MIC (Acinetobacter baumannii): > 25 µg/mL; MIC (Klebsiella pneumoniae): > 25 µg/mL; MIC (Burkholderia cepacia): > 25 µg/mL; MIC [3]: > 25 µg/mL
C[Si]1(C)OB(O)c2ccc(SC3CC(=O)N(c4ccc(Br)c(C(F)(F)F)c4)C3=O)c(F)c21 (centres undefined),,,,> 12.5 µg/mL,> 12.5 µg/mL,,> 12.5 µg/mL,> 12.5 µg/mL,,,,> 12.5 µg/mL,5.6,,> 12.5 µg/mL,,17 mm,
CC(=O)CCSc1c(F)cc2c(c1F)[Si](C)(C)OB2O,,19 mm,,,,,,,,,,,,21 mm,,,19 mm,MIC (Enterococcus faecium [15]): 12.5 µg/mL
CC(=O)CSc1ccc2c(c1F)[Si](C)(C)OB2O,24 mm,,> 32,,,> 32,,,> 32,> 32,23 mm,,> 32,,,> 32,16 mm,
C[Si]1(C)OB(O)c2cc(F)c(SCCC#N)c(F)c21,23 mm,19 mm,11.2,,,11.2,,,11.2,11.2,,,11.2,,,11.2,,MBC (Staphylococcus aureus [16]): 12.5 µg/mL
C[Si]1(C)OB(O)c2cc(F)c(SC3CC(=O)N(c4ccc(Br)c(C(F)(F)F)c4)C3=O)c(F)c21 (centres undefined),,,,> 12.5 µg/mL,> 12.5 µg/mL,,> 12.5 µg/mL,> 12.5 µg/mL,,,18 mm,> 12.5 µg/mL,1.5,18 mm,> 12.5 µg/mL,,18 mm,
C[Si]1(C)OB(O)c2ccc(SCC(=O)c3ccccc3)c(F)c21,,,40.4,,,40.4,,,40.4,80.8,,,40.4,17 mm,,80.8,17 mm,
C[Si]1(C)OB(O)c2ccc(SC3CC(=O)N(c4ccc(F)cc4)C3=O)c(F)c21 (centres undefined),,21 mm,,> 12.5 µg/mL,> 12.5 µg/mL,,> 12.5 µg/mL,> 12.5 µg/mL,,,21 mm,> 12.5 µg/mL,5.8,22 mm,> 12.5 µg/mL,,20 mm,MIC (Saccharomyces cerevisiae): 6.25 µg/mL
C[Si]1(C)OB(O)c2cc(F)c(SC3CC(=O)N(c4ccc(F)cc4)C3=O)c(F)c21 (centres undefined),,24 mm,,> 12.5 µg/mL,> 12.5 µg/mL,,> 12.5 µg/mL,> 12.5 µg/mL,,,,> 12.5 µg/mL,2.7,,> 12.5 µg/mL,,,MIC (Saccharomyces cerevisiae): 6.25 µg/mL
C[Si]1(C)OB(O)c2cc(F)c(SCCS(=O)(=O)c3ccccc3)c(F)c21,,28 mm,19.5,,,19.5,,,19.5,19.5,,,19.5,15 mm,,19.5,14 mm,
